In the library only some 2.1% were active in any assay of this set; here they are far more common.
FXIa inh 1536 = inhibitors of human coagulation factor XIa. AID 798. hit rate 0.14% among 220,000. inhibition, % at 5 µM. P03951. purified FXIa, Boc-Glu-Ala-Arg-AMC fluorogenic substrate;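 active means inhibition of at least 40%; inactive means inhibition below 40%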;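 further: fluorescence of freed AMC excited at 355 nm; 0% = enzyme without compound and 100% = no enzyme blank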
FXIIa inh = blocks human coagulation factor XIIa protease activity. purified FXIIa, Boc-QGR-AMC fluorogenic substrate, 2 h. inhibition, % at 5 µM. hit rate 0.3% among 220,000. AID 800; in the data active means inhibition above about 40%;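 further: 0% = enzyme with no compound and 100% = blank without enzyme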
Target sequence (P00748 20-372 limits assumed): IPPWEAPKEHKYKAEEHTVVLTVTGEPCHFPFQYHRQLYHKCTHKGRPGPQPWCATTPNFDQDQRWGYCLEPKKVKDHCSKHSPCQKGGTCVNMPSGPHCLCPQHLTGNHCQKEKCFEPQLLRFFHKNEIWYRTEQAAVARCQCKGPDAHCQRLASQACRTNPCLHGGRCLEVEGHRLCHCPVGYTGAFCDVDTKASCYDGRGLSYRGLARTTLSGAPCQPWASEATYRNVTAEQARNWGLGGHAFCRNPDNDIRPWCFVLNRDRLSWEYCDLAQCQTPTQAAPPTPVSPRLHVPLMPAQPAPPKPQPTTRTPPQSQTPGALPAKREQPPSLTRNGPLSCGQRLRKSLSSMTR
Target sequence (P00748 373-615 limits assumed): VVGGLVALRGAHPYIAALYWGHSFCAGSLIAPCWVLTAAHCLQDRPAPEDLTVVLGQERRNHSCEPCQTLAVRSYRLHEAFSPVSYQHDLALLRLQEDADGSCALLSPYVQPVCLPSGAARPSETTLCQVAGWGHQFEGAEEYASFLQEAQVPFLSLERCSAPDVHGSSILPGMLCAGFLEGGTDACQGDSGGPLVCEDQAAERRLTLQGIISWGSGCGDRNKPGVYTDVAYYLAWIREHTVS
hK5 inh = blocks human kallikrein 5 protease activity; Q9Y337; recombinant hK5, fluorogenic AMC substrate cleavage; inhibition, % at 5 µM; AID 873; hit rate 0.59% among 210,000;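 active means inhibition of 40% or more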;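 further: 0% = enzyme controls without compound and 100% = no-enzyme blanks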
PGE2 EP2 inh = inhibitors of human EP2 prostaglandin E2 receptor. C6 glioma cells expressing human EP2, cAMP TR-FRET; cells stimulated with saturating PGE2. inhibition, % at 25 µM. hit rate 0.52% among 260,000. AID 1422;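 active means percent inhibition above 40 after rounding to a whole number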;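 further: rat C6 glioma host cells with rolipram phosphodiesterase inhibitor present; the protocol text gives 20 µM as final concentration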
EP2 mod = modulates human prostaglandin E2 receptor EP2 signaling; P43116; EP2-expressing cells, cAMP HTRF FRET, PGE2 co-stimulation; induction, % at 25 µM; hit rate 0.83% among 260,000;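 active means compounds whose cAMP rise, as percent of the full-agonist control response, exceeds 60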;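 further: rat C6 glioma line stably carrying human EP2 under a CMV promoter; the protocol text gives 20 µM as final concentration; 100% = response of wells given 1 µM PGE2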
thrombin 1536 = inhibitors of human thrombin. AID 1046. hit rate 0.26% among 220,000. inhibition, % at 5 µM. P00734. alpha-thrombin, Boc-VPR-AMC fluorogenic substrate cleavage;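 active means inhibition at or above 40%; inactive means inhibition below 40%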;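 further: 0% = enzyme with no compound and 100% = wells without enzyme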
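Test system: human alpha-thrombin protein / Dosing: one concentration per compound, 5 µM, with 0.2% DMSO / Medium: pH 7.5 Tris-saline with Tween 20 / Benchmarks: no-compound enzyme wells and no-enzyme blanks / Read-out basis: percent inhibition of thrombin substrate cleavage / Timing: reaction at room temperature / Measured by: fluorescence, ex 355 nm, em 460 nm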
The depositor's hits bear a star; . = no result given; ! = not active in a repeat.

SMILES | FXIa inh 1536 | FXIIa inh | hK5 inh | PGE2 EP2 inh | EP2 mod | thrombin 1536
O=C(CSc1nc2[nH]ncc2c(=O)[nH]1)N1CCCCC1 | 3 | 15 | 36 | 1 | 23 | 47*
O=C(CSc1nccc(=O)[nH]1)Nc1ccc(Cl)cc1 | . | . | . | 14 | -35 | .
CCc1[nH]n2c(=O)cc(COC)nc2c1-c1ccc(Cl)cc1 | . | . | . | . | -4 | .
COc1ccc2cc(C3C(C#N)=C(N)OC(C)=C3C(C)=O)c(Cl)nc2c1 (stereo unspecified) | 21 | 33 | 42* | 0 | -29 | 27
O=C(NCCN=C1NS(=O)(=O)c2ccccc21)c1ccco1 | 1 | -3 | 74* | . | 7 | 12
COc1cc2c(cc1OC)-c1cc(=Nc3c(C)cc(C)cc3C)n(C)c(=O)n1CC2 | . | . | . | 6 | 67* | .
Cc1cccc2cc(C(c3nnnn3C3CCCCC3)N3CCc4ccccc43)c(=O)[nH]c12 (stereo unspecified) | . | . | . | 4 | 108* | .
CCCS(=O)(=O)C(=C(Nc1ccccc1)Nc1ccccc1)S(=O)(=O)CCC | 4 | 16 | 2 | 5 | 63* | 2
O=C(CSc1nc(-c2ccccc2)nc2ccc(Cl)cc12)NCc1cccs1 | . | . | . | 11 | 15 | .
COc1cc(/C=C/c2nc3ccc([N+](=O)[O-])cc3s2)ccc1OCC(=O)O | 2 | 7 | 3 | 11 | 85* | -1
COc1ccc(C(c2nnnn2C(C)(C)C)N2CCC(C(N)=O)CC2)cc1 (stereo unspecified) | . | . | . | 6 | -9 | .
O=C(Nc1scc(-c2ccccc2)c1C(=O)O)c1ccco1 | 11 | 26 | 59* | 7 | -12 | 50*
Nc1nc(-c2ccco2)nn1C(=O)c1cccnc1 | -6 | 28 | -10 | 2 | -15 | 64*
CN(C)CCN(Cc1cc2cc3c(cc2[nH]c1=O)OCO3)C(=O)Nc1cccc(Cl)c1 | . | . | . | 10 | 3 | .
O=C(Cn1nc(C(F)F)cc1C(F)F)NNC(=S)Nc1ccc(F)cc1 | -4 | -17 | -223 | 7 | 12 | 50*
Cn1nccc1-c1cc(Cl)cc(Cl)c1O | -8 | 0 | -7 | 14 | -39 | 73*
COc1cccc(C(=O)OCCCNC(=O)c2cc3ccccc3oc2=O)c1 | . | . | . | 12 | -66 | .
NC1=NC(=Nc2cccc(S(N)(=O)=O)c2)c2ccccc21 | 6 | 16 | 3 | 11 | 0 | 2
NCC(O)c1ccc(O)c(O)c1 (stereo unspecified) | . | . | . | 9 | 66* | .
O=C(N1CCC(n2nc(C3CC3)ccc2=O)CC1)C1(c2ccccc2)CC1 | . | . | . | 6 | -12 | .
CCc1cc2cc3c(cc2nc1SCC(=O)NCc1ccccc1)OCO3 | . | . | . | 17 | 81* | .
COc1ccc2c(c1)C(=NO)c1cc(OC)ccc1-2 | 5 | 18 | 5 | 14 | -17 | 8
N/C(=N\OCc1ccccc1)c1nonc1N | 0 | 4 | -7 | 7 | 22 | 0
CCC1CCc2c(sc(N)c2C(N)=O)C1 (stereo unspecified) | 8 | 14 | 0 | 4 | -12 | 5
CCC(=O)c1ccccc1OCCSc1nc(C)cc(=O)[nH]1 | -2 | 0 | 146* | 9 | 24 | 2
SMILES | FXIa inh 1536 | FXIIa inh | hK5 inh | PGE2 EP2 inh | EP2 mod | thrombin 1536
CSc1nc(SCC(=O)O)c2sc3nc(-c4ccccc4)c4c(c3c2n1)CCC4 | 4 | 12 | 2 | 10 | 61* | -3
O=C(c1noc2c1CCc1ccccc1-2)N1CCOCC1 | -9 | -7 | 72* | 2 | 8 | 1
Cc1ccc2nc(N3C(=O)C(O)=C(C(=O)c4ccco4)C3c3ccc(O)cc3)sc2c1 (stereo unspecified) | . | . | . | 28 | -16 | .
Cc1ccc(S(=O)(=O)N(Cc2cccs2)Cc2cc3cc4c(cc3[nH]c2=O)OCCO4)cc1 | . | . | . | 10 | -25 | .
COc1ccccc1-c1cccc(CNCc2nc(Cc3ccccc3)no2)c1 | . | . | . | 4 | 31 | .
Cc1cc(C)n(Cc2ccc(Cl)cc2Cl)c(=O)c1S(=O)(=O)c1ccccc1 | 2 | 4 | 3 | 10 | 62* | -7
Cc1cc(C)c(NC(=S)NC(=O)c2ccc(-c3ccccc3)cc2)c(C)c1 | 14 | 34 | 57* | 7 | 14 | 9
Cc1cc(NC(=O)CSc2nc3cc4c(cc3cc2C)OCO4)no1 | . | . | . | 14 | 48 | .
O=C(Nc1cc(Cl)cc(Cl)c1)c1nc2ncccn2n1 | . | . | . | 10 | -20 | .
CCc1nn(CC(=O)NC2CC2)c(=O)c2cc3sccc3n12 | . | . | . | . | 0 | .
CCOC(=O)COc1cc([N+](=O)[O-])cc2cccnc12 | -2 | 9 | 0 | 10 | 8 | -2
COc1ccccc1CN(CC(=O)NCc1ccco1)C(=O)CNS(=O)(=O)c1ccc(C)cc1 | 8 | 21 | -5 | 10 | -5 | 56*
CCOc1ccc2[nH]c(=O)c(C(c3nnnn3C3CCCCC3)N3CCN(C)CC3)cc2c1 (stereo unspecified) | 36 | 48* | -32 | . | 2 | 2
CC[n+]1c(/C=C2/Sc3ccc(OC)cc3N2C)ccc2cc(OC)ccc21 | . | . | . | 123* | -103 | .
Cc1cc(C)c2nc(C(F)(F)F)nc(N3CCN(C(=O)c4ccco4)CC3)c2c1 | -8 | 2 | -16 | 4 | 39 | -5
COc1ccc(N2C(N)=C(C#N)C(c3cccnc3)C3=C2CC(C)(C)CC3=O)cc1 (stereo unspecified) | 10 | 23 | 51* | 12 | 14 | 20
CCN1/C(=C/c2ccc3cc(C)ccc3[n+]2CC)Sc2cc(C)ccc21 | 5 | 11 | 0 | 80* | -72 | 10
COc1cc(-c2nnc(C3CCCCC3)o2)ccc1OCc1ccccc1 | . | . | . | 6 | -83 | .
COc1ccccc1NC(=O)CSc1nc(C2CCCCC2)nc2ccccc12 | . | . | . | 6 | 79* | .
CCc1nn(CC(=O)N(C)C)c(=O)c2cc3sc(C)cc3n12 | . | . | . | . | -3 | .
O=C(CN1CCCC1)Nc1ccccc1Sc1ccccc1 | 6 | 0 | -15 | 9 | 61* | -1
CN(C)S(=O)(=O)Oc1cccc(C(=O)Nc2ccc(Cl)c(Cl)c2)c1 | 2 | 6 | -12 | 40* | -63 | 2
COc1ccccc1C(=O)Nc1nc(-c2ccc3c(c2)CCN3C(=O)C(C)(C)C)cs1 | . | . | . | 19 | -58 | .
CCc1nn(CC(=O)NCCc2ccc(OC)cc2)c(=O)c2cc3ccsc3n12 | . | . | . | . | -31 | .
CCOc1ccc(C2C3=C(CC(C)(C)CC3=O)N(CCOC)C3=C2C(=O)CC(C)(C)C3)cc1OC | . | . | . | 4 | -1 | .
O=C(NC(=S)Nc1cc(C(F)(F)F)ccc1N1CCOCC1)c1ccco1 | 7 | 28 | 42* | 2 | 44 | 11
COc1cccc(-c2cc(C(=O)Nc3c(C)nn(Cc4ccccc4)c3C)no2)c1 | 10 | 10 | 55* | 7 | -27 | 41*
O=C1Nc2ccccc2C1=Nc1ccc(S(=O)(=O)Nc2nccs2)cc1 | 1 | 9 | 3 | 46*! | -19 | 2
